TbMetRS inhib – blocks T. brucei methionyl-tRNA synthetase activity. purified T. brucei MetRS, ATP depletion, Kinase-Glo luminescence. inhibition, % at 11.9 µM. hit rate 0.4% among 360,000;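 active means inhibition above a per-plate cutoff of the control wells' mean inhibition plus 3 SD, cut at about 5.5% in these data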;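 further: 0% = DMSO wells median and 100% = median of wells with control inhibitor compound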
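Material: T. brucei methionyl-tRNA synthetase, purified; reagent: substrates ATP, L-methionine and bulk Escherichia coli tRNA; dosing: 11.9 µM single point; timing: 15 min plus 2 h at 25 °C; detection: luminescence of leftover ATP; evaluation: % inhibition; control set: DMSO-only wells as low control; replicates: singlicate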
CSN deneddyl inh – inhibitors of human CSN-mediated cullin deneddylation. hit rate 0.38% among 360,000. Purified CSN, SCF-Nedd8-OG deneddylation, fluorescence polarization. inhibition, % at 12.5 µM. AID 651999;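 active means pattern-corrected inhibition above about 35%, with an unprinted fluorescence ratio check between 0.5 and 1.5, limit read from the data, passing the limit was not always enough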;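 further: 0% = enzyme with substrate and 100% = substrate without enzyme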
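Test system: Human Csn5 produced in HEK293T cells | Compound: 12.5 µM single point | Times: 90 min, room temperature | Signal: Fluorescence polarization readout | Read-out basis: % inhibition of substrate cleavage by Csn5 | Controls: no-enzyme wells high, enzyme-with-substrate wells low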
TPT1 inh – blocks Candida albicans tRNA 2'-phosphotransferase | recombinant caTPT1, FP RNA substrate dephosphorylation | inhibition, % at 5 µM | hit rate 0.81% among 300,000 | AID 1962;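 active means inhibition above the mean of all tested compounds plus 3 SD, set per screening campaign, cut at about 24% in these data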;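 further: plate controls were DMSO alone for no effect and ferristatin control at 100 nM for full effect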
IDE act – IDE (human) activation, cell-based. AID 493087. hit rate 0.073% among 340,000. HEK cells, FAbeta-B cleavage, fluorescence polarization; 0% vehicle, 100% cell-free pure enzyme wells. activation, % at 5.96 µM;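 active means activation above the mean of all tested compounds plus 3 SD, set per screening campaign, cut at about 17% in these data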
IDE cell inh – inhibitors of human insulin-degrading enzyme in cells; P14735; HEK cells, FAbetaB cleavage, fluorescence polarization; inhibition, % at 5.59 µM; hit rate 0.41% among 320,000; AID 434962;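 active means percent inhibition above the average of all tested compounds plus 3 SD, set per screening campaign, cut at about 16% in these data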;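 further: IDE supplied by intact live HEK cells; FP after avidin binding of uncleaved biotin substrate so inhibition keeps polarization high; 0% = DMSO wells and 100% = 60 µM reference IDE inhibitor Ii1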
HNF4A DNA FP – change in binding of human HNF4 alpha to DNA; hit rate 0.3% among 360,000; HNF4a-FITC DNA binding, fluorescence polarization, 1 h; activity change, % at 10 µM; P41235; in the data active means activity change above about 30%, passing the limit was not always enough
An asterisk follows results filed as active; . = no result shown. A selection: hits, their analogues and other compounds. The true share with any hit is near 1.7%.

SMILES	TbMetRS inhib	CSN deneddyl inh	TPT1 inh	IDE act	IDE cell inh	HNF4A DNA FP
CSCCNC(=O)C1(C)CCN1C(=O)CCc1ccccc1 (stereo not given)	0	-3	.	.	.	5
N#Cc1c(NC(=S)NC(=O)c2ccccc2)sc2c1CCN(CCc1ccccc1)C2	.	.	98*	.	74*	.
CCOc1cc(-c2cc(-c3ccccc3)nc(N)c2C#N)ccc1O	0	1	0	3	0	28*
Brc1ccc2c(c1)C(c1ccc(N3CCOCC3)cc1)=NNC(c1cccs1)=N2	0	14	1	6	-1	37*
CCc1nnc(NS(=O)(=O)c2ccc(NC(=O)c3ccc(Cl)cc3)cc2)s1	0	-2	-1	2	-1	-1
CC1CC(C)CN(CCCNS(=O)(=O)c2ccc3c(c2)CCN3C(=O)C2CC2)C1 (stereo not given)	0	-3	0	6	6	4
NC(=S)c1cc2cc(Br)ccc2oc1=O	0	-7	-4	-7	3	1
CC(=O)Nc1cccc(OCC(O)Cn2cnc3ccccc32)c1 (stereo not given)	0	58*	2	-6	0	-3
CNC[C@@H]1Oc2cc(Br)ccc2S(=O)(=O)N([C@@H](C)CO)C[C@@H]1C	-1	0	.	.	.	1
CCOc1ccc(N2C(=O)CNC2=S)cc1	-1	-3	-1	5	0	-1
COc1ccc(OCCOc2ccc(/C=C3\C(=N)N4N=C(C)SC4=NC3=O)cc2)cc1	0	46*	.	5	2	-10
CCCc1nn(C)c(C(N)=O)c1[N+](=O)[O-]	0	-8	-2	0	3	-1
O=C1NC(=Nc2ccccc2)S/C1=C/c1cccs1	-1	-1	-1	0	-2	64*
CC1(C(=O)NS(=O)(=O)Cc2ccccc2C(F)(F)F)CCN1C(=O)c1ccco1 (stereo not given)	0	-2	.	.	.	-2
Cc1csc(NC(=O)c2cc(-c3ccco3)nc3ccccc23)n1	0	46*	7	-2	3	-38
COc1ccc(C2C=C(c3ccc(Cl)cc3)Nc3nc(NC(C)=O)nn32)cc1 (stereo not given)	.	.	-50	.	20*	.
C#CCOCCOCCOCCNc1nc(N2CCN(C(=O)CCCCCCCCCCNC(=O)[C@H]([C@@H](C)CC)n3cc(CCCCN=C(N)N)nn3)CC2)nc(N2CCN(C(=O)CCCCCCCCCCNC(=O)[C@H](CCCCN)n3cc(C[C@@H](C)CC)nn3)CC2)n1	.	.	0	.	-6	.
O=C(O)c1ccccc1Nc1ccc([N+](=O)[O-])c2nonc12	-1	7	-24	22*	-14	7
CCCCOc1ncnc2c1[nH]c1ccc(C)cc12	0	-2	-6	.	38*	-1
CC1(C)C=Cc2c(ccc3c2OC[C@H](c2ccc(O)cc2O)C3)O1	0	-3	.	18*	-4	-4
Cc1cc(-c2onc3ccc(Cl)cc23)ccc1O	0	3	0	-19	15	4
CCc1ccc2cc(C)cnc2n1	0	-5	.	.	.	-2
Cc1n[nH]c(=S)n1/N=C/c1ccccc1OCc1ccc(Cl)cc1	0	4	1	-6	-2	51*
CN(C)c1ccc(N/C=C/C(=O)c2ccccc2)cc1	-1	11	16	2	4	38*
Cc1cnc2nc(-c3ccccc3)ccc2c1	-1	83*	.	.	.	4
SMILES	TbMetRS inhib	CSN deneddyl inh	TPT1 inh	IDE act	IDE cell inh	HNF4A DNA FP
O=C1/C(=C/c2ccc(N3CCOCC3)o2)SC(=Nc2ccccc2)N1CCc1c[nH]c2ccccc12	0	-72	148*	-50	11	89
CCN(CC)c1ccc(C=Nc2cccc(S(=O)(=O)N3CCOCC3)c2)c(O)c1	0	-5	.	1	3	4
CCc1ccc2c(c1)c1nc(C)sc1n2CC	1	54*	3	-6	7	-3
COc1ccc(NC(=O)C[C@H]2C(=O)N(c3ccc(Br)cc3)C[C@@H]2CSC)cc1	-1	0	.	.	.	-2
CC(C)NC(=O)NC(=O)CN1c2cccc3cccc(c23)S1(=O)=O	0	1	-1	-2	0	1
O=C(Nc1ccc(-n2cnnn2)cc1)c1cn2ccccc2n1	0	46*	1	-6	-1	21
CC(C)c1cccc(-c2ccc3c(c2)S(=O)(=O)c2cccc(C(=O)NCc4ccco4)c2C3=O)c1	0	49*	.	-4	6	-20
COc1ccc(CNc2cc(C)ccn2)cc1	1	0	-3	3	-3	1
O=C(CCCN1C(=O)/C(=C/c2ccccc2Cl)SC1=S)NNC(=O)c1ccc(Cl)cc1	-1	4	2	2	-2	15
COc1ccccc1OCC(=O)Nc1ccc(-c2nnc(-c3ccco3)o2)cc1	0	3	1	9	3	-2
CCCCCCOc1ccc(N2C(=O)CC(SC(=NCC)NCC)C2=O)cc1 (stereo not given)	0	1	2	0	0	1
Cc1nnc(NC(=O)c2cc(-c3ccco3)nc3ccccc23)s1	0	41	7	4	3	-21
Cc1cc(NS(=O)(=O)c2ccc(Nc3nc(-c4sc(N)nc4C)cs3)cc2)no1	2	73*	14	-4	-3	3
Cn1c(=O)oc2cc(S(=O)(=O)N3CCN(c4ccc(F)cc4)CC3)ccc21	-1	18	16	-3	0	7
COC(=O)c1c(NC(=O)c2ccco2)sc2c1CCC2	0	-3	4	11	6	64*
N#Cc1cc2cc3c(cc2nc1N1CCCCC1)OCCO3	0	2	0	3	0	0
CC(C)[C@H](NS(=O)(=O)c1cccc(C(F)(F)F)c1)C(=O)OCC(=O)NC(=O)NCc1ccco1	0	2	.	2	-2	-3
CCCCC(CC)CN=C(N)NC(N)=NCCCCCCN=C(N)NC(N)=NCC(CC)CCCC (stereo not given)	1	127*	-1	13	-13	98*
C#CCOCCOCCOCCNc1nc(N2CCN(C(=O)CCCCCCCCCCNC(=O)[C@@H](CCSC)n3cc(CCO)nn3)CC2)nc(N2CCN(C(=O)CCCCCCCCCCNC(=O)[C@H]([C@@H](C)CC)n3cc(CCCCN=C(N)N)nn3)CC2)n1	0	139*	-4	46*	5	212
Nc1ccc2nc(-c3ccc(Cl)cc3)[nH]c2c1	0	1	5	-3	0	-1
Oc1cc(OCc2ccccc2)ccc1-c1[nH]ncc1-c1ccccc1	-1	-1	1	23*	1	1
CC1(C)CC(c2nc(-c3ccccc3)cs2)CCS1 (stereo not given)	-1	97*	3	2	1	17
CCCCn1c(NC(=O)c2ccc(F)cc2)c(C#N)c2nc3ccccc3nc21	.	.	81*	.	2	.
O=C1c2ccccc2C(Nc2ccc(-c3nc4ccccc4[nH]3)cc2)N1Cc1ccco1 (stereo not given)	3	-2	-1	-13	5	-1

Bioassay records (PubChem BioAssay)
